The source made the active and inactive calls. No cut-off for these calls is given here.
Tests used:
Format in all cases: functional, organism-based
Rattus norvegicus [1] = experiment: Induction of stereotyped behavior in icv dosed Sprague-Dawley rat
Procedure, shortened: (§1)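 Cannula placed in the right lateral ventricle under pentobarbital (40 mg/kg, ip) at 0.40 mm bregma, 1.1 mm lateral, 2.2 mm ventral. After 3 days, compound (0.6 or 6.0 µg/5 µl, or 50 µg/5 µl) or 0.9% NaCl infused at 0.5 µl/min. Starting 5 min later, behavior observed for 45 min in Plexiglas chambers. Gnawing recorded by computer at 4.5 min intervals. Four rats per measurement; ANOVA with Duncan's test.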

Rattus norvegicus [2] = experiment: Diuretic effect in icv dosed Sprague-Dawley rat assessed as increase in urine volume after 6 hrs
Procedure, shortened: (§2)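 Adult male Sprague-Dawley rats (220–280 g) fitted with a cannula in the left lateral cerebroventricle under pentobarbital (40 mg/kg, ip), then allowed at least 3 days of recovery. Single ICV injection of 50 µg/10 µl, or vehicle NaCl 0.9%. Oral water load of 20 ml/kg, then individual metabolic cages. Urine collected at 3 and 6 h, with the bladder emptied at 6 h. Sodium measured by flame photometry. N = 6–8 per group; two-way ANOVA with Newman–Keuls.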

Rattus norvegicus [3] = experiment: Natriuretic effect in icv dosed Sprague-Dawley rat assessed as increase in sodium excretion after 6 hrs; procedure, shortened: as §2
Rattus norvegicus [4] = experiment: Natriuretic effect in icv dosed Sprague-Dawley rat assessed as increase in sodium excretion after 3 hrs; procedure, shortened: as §2
Rattus norvegicus [5] = experiment: Inhibition of dopamine-induced diuresis in icv dosed Sprague-Dawley rat
Procedure, shortened: (§3)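 Male Sprague-Dawley rats (220–280 g) with a left lateral ventricle cannula. ICV pretreatment of 50 µg/5 µl, or vehicle 5 µl, given 15 min before ICV dopamine (100 µg/5 µl) or saline, then oral water 20 ml/kg. Urine volume and sodium (flame photometry) measured over 3 h and 6 h collections. N = 6–8; two-way ANOVA with Newman–Keuls.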

Rattus norvegicus [6] = experiment: Inhibition of dopamine-induced natriuresis in icv dosed Sprague-Dawley rat; procedure, shortened: as §3
Rattus norvegicus [7] = experiment: Induction of stereotyped behavior in Sprague-Dawley rat at 0.6 ug/ul, icv; procedure, shortened: as §1
Rattus norvegicus [8] = experiment: Induction of stereotyped behavior in Sprague-Dawley rat at 6 ug/ul, icv; procedure, shortened: as §1
Rattus norvegicus [9] = experiment: Reduction of apomorphine-induced stereotyped behavior in Sprague-Dawley rat at 0.6 ug/ul, icv
Procedure, shortened: (§4)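 Rats cannulated in the right lateral ventricle. ICV infusion of 0.6 or 6.0 µg/5 µl, or 0.9% NaCl, at 0.5 µl/min. Apomorphine HCl (1 mg/kg) given 1 min before observation began. Stereotyped gnawing recorded by computer at 4.5 min intervals for 45 min. Four rats per measurement; means ± SEM; ANOVA with Duncan's multiple range test.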

Rattus norvegicus [10] = experiment: Reduction of apomorphine-induced stereotyped behavior in Sprague-Dawley rat at 6 ug/ul, icv; procedure, shortened: as §4

Compound | Activity (Rattus norvegicus [1]) | Activity (Rattus norvegicus [2]) | Activity (Rattus norvegicus [3]) | Activity (Rattus norvegicus [4]) | Activity (Rattus norvegicus [5]) | Activity (Rattus norvegicus [6]) | Activity (Rattus norvegicus [7]) | Activity (Rattus norvegicus [8]) | Activity (Rattus norvegicus [9]) | Activity (Rattus norvegicus [10])
CCC(C)NC1Cc2ccc(O)c(O)c2C1 (configuration not stated) | Active | Active | Active |  |  |  |  |  |  | 
CC(Cc1ccc(O)c(O)c1)NC1Cc2ccc(O)c(O)c2C1 (configuration not stated) |  | inactive | inactive | inactive | Active | Active | inactive | inactive | Active | Active

From ChEMBL document CHEMBL1143933, “Synthesis, dopaminergic profile, and molecular dynamics calculations of N-aralkyl substituted 2-aminoindans” (Bioorg Med Chem, 2008)
